According to ChEMBL document CHEMBL1148497 (Bioorg Med Chem Lett, 2006):

How the values were obtained:
HPAC = experiment: Cytotoxicity against human HPAC cell line; assay type: functional, cell-based
Outline: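 Human pancreatic ductal carcinoma HPAC cells grown in 1:1 DMEM/Ham's F-12 with 10% FBS at 37 °C, seeded at 2 × 10^3 cells/well. After 24 h, compounds were added from DMSO stocks (final DMSO 0.1%) for 72 h. WST-1 was then added for 3 h at 37 °C and absorbance read at 450 nm.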

Mus musculus [1] = experiment: Toxicity in BALB/c mouse at 0.5 mg/kg, ip; assay type: organism-based; set-up: dose 0.5 mg/kg, route intraperitoneal; settings: in vivo
Mus musculus [2] = experiment: Hepatic toxicity in BALB/c mouse at 0.5 mg/kg, ip; assay type: organism-based; set-up: dose 0.5 mg/kg, route intraperitoneal; settings: in vivo

Structure (SMILES): CCC(=C/[C@H](C)C/C=C/C(C)=C/[C@@H](CO)C(=O)[C@@H](C)[C@H](O)[C@@H](C)C/C(C)=C/C(=O)O)/C=C/[C@H]1CC(C)=CC(=O)O1
- IC50 (HPAC): 0.309 nM
- Activity (Mus musculus [1]): Non-toxic
- Activity (Mus musculus [2]): Non-toxic
